Data set [1] can be described thus: Antiproliferative activity against human LS 174T cells expressing shca9 under hypoxia condition at 60 uM after 3 days by cell counting technique relative to control. The data set is classed as functional, LS174T. In outline: (§1)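 LS174Tr colon carcinoma cells carrying Tet-inducible ca9 shRNA plus nontarget (ctl) or constitutive ca12 shRNA. Tet (1 µg/ml) added 4 days before assay for ca12-silenced cells. 6 x 10^4 cells seeded; 24 h later moved to hypoxia (1% O2) with or without inhibitor (DMSO control). Cells detached and Coulter-counted every 24 h for 3 days; proliferation index = daily count / count at 24 h post-seeding.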

Data set [2] deals with LS174T. Put plainly: Reduction in CA9 mRNA level in human LS 174T cells expressing shca9 and tetracyclin repressor under hypoxia condition at 60 uM after 48 hrs by Western blot analysis. The data set is classed as functional, cell-based.
The nature of data set [3]: Antiproliferative activity against ca9/ca12 double silenced human LS 174T cells under hypoxia assessed as decrease in cell proliferation at 60 uM after 3 days by cell counting technique relative to control. The data set is classed as functional, LS174T. More on the design: scale not given: the % may be the effect or the level left. In outline: as §1
Data set [4] can be described thus: Cytotoxicity against CA9-deficient chinese hamster PS120 cells assessed as cell viability at 60 uM and pH 7.5 after 24 hrs by giemsa staining. The data set is classed as cell-based, Cricetulus griseus. Particulars: ps120, pH 7.5, 24 h. In outline: (§2)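 PS120-pev fibroblasts (CCL39-derived, no CA IX) attached, then held 24 h in HCO3−-free DMEM with 30 mM HEPES at pHo 7.5, 10% dialyzed serum, 0.1 mM hypoxanthine and 0.1 mM uridine triphosphate, in CO2/HCO3−-free atmosphere, with compound or DMSO. Then returned to regular medium under 5% CO2 for 7 days; Giemsa staining; scored viable or not viable.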

Data set [5] concerns the target T1, Carbonic anhydrase 9 (Homo sapiens, UniProt Q16790). Particulars: PS120, at 60 µM.
Data set [6] can be described thus: Cytotoxicity against CA9-deficient chinese hamster PS120 cells assessed as cell viability at 300 uM and pH 7.5 after 24 hrs by giemsa staining. The data set is classed as cell-based, Cricetulus griseus. Particulars: ps120, pH 7.5, 24 h. In outline:
as §2

The target in data set [7] is T1, Carbonic anhydrase 9.
The nature of data set [8]: Cytotoxicity against CA9-deficient chinese hamster PS120 cells assessed as cell viability at 30 uM and pH 7.5 after 24 hrs by giemsa staining. Particulars: ps120, pH 7.5, 24 h. The data set is classed as cell-based, Cricetulus griseus. In outline:
as §2

Data set [9] can be described thus: Cytotoxicity against CA9-deficient chinese hamster PS120 cells assessed as cell viability at 100 uM and pH 7.5 after 24 hrs by giemsa staining. The data set is classed as cell-based, Cricetulus griseus. Particulars: ps120, pH 7.5, 24 h. In outline: as §2
Data set [10] concerns LS174T. Kind of data set: Reduction in CA9 level in human LS 174T cells expressing shca9 and tetracyclin repressor under hypoxia condition at 60 uM after 48 hrs by Western blot analysis. The data set is classed as functional, cell-based. In outline: (§3)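 Stable LS-shca9/ctl cells kept without Tet for 4 days, then placed in normoxia (21% O2) or hypoxia (1% O2) for 48 h with or without 60 µM compound. Whole-cell SDS lysates (40 µg protein) run on 7.5% SDS-PAGE and immunoblotted with M75 anti-CA IX; Hsp90 as loading control; HRP secondary with ECL detection.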

For data set [11], the system named is LS174T. Put plainly: Reduction in CA9 mRNA level in human LS 174T cells expressing shca9 and tetracyclin repressor under normoxia condition at 60 uM after 48 hrs by Western blot analysis. The data set is classed as functional, cell-based.
Data set [12] has as its system LS174T. Put plainly: Reduction in CA9 protein level in human LS 174T cells expressing shca9 and tetracyclin repressor under normoxia condition at 60 uM after 48 hrs by Western blot analysis. The data set is classed as functional, cell-based. In outline:
as §3

SMILES strings stand for the structures. Active and inactive are the calls of the source. The calls are words filed in the database; no cut-off is given here.

On to `CC(=O)OC[C@H]1O[C@@H](SCc2nnn(-c3ccc(S(N)(=O)=O)cc3)c2I)[C@H](OC(C)=O)[C@@H](OC(C)=O)[C@@H]1OC(C)=O`, for which the Activity in data set [1] is listed as 60%; in [3] it was 16%; in data set [4], “Non-toxic”; in data set [6] it was “Toxic”; in data set [8], “Non-toxic”; in data set [9], “Toxic”. Moreover, the outcome in the data set on LS174T [2], in the data set on LS174T [10], in the data set with LS174T [11] and in the data set on LS174T [12] was Active. The inhibition entry at Carbonic anhydrase 9 [5] is “Active”. The molecule further registered an inhibition constant (Ki) at Carbonic anhydrase 9 [7] of 6.2 nM.
Take `CC(=O)OC[C@H]1O[C@@H](S(=O)(=O)Cc2nnn(-c3ccc(S(N)(=O)=O)cc3)c2I)[C@H](OC(C)=O)[C@@H](OC(C)=O)[C@@H]1OC(C)=O`: the Activity entry in data set [4] was “Toxic”; in data set [6], “Toxic”; in data set [8] it was “Non-toxic”; in [9] it was “Toxic”. Moreover, affinity at Carbonic anhydrase 9 [7] was put at a Ki of 71 nM.
`CC(=O)OC[C@H]1O[C@@H](SCc2nnn(-c3ccc(S(N)(=O)=O)cc3)c2C#CCO)[C@H](OC(C)=O)[C@@H](OC(C)=O)[C@H]1OC(C)=O` registered a Ki at Carbonic anhydrase 9 [7] of 91 nM.
For the molecule `CC(=O)Nc1nnc(S(N)(=O)=O)s1` [ACETAZOLAMIDE], the Activity entry in data set [4] is listed as “Non-toxic”; in data set [6], “Toxic”; in [8], “Non-toxic”; in data set [9], “Non-toxic”.
On to `NS(=O)(=O)c1ccc(-n2cc(CS(=O)(=O)[C@@H]3O[C@H](CO)[C@@H](O[C@H]4O[C@H](CO)[C@@H](O)[C@H](O)[C@H]4O)[C@H](O)[C@H]3O)nn2)cc1`, for which the Ki on Carbonic anhydrase 9 [7] worked out at 71.2 nM.
Consider `NS(=O)(=O)c1ccc(-n2nnc(CS[C@@H]3O[C@H](CO)[C@@H](O)[C@H](O)[C@H]3O)c2I)cc1`, for which the Activity result in data set [4], in data set [6], in [8] and in data set [9] was “Non-toxic” in each case. Moreover, the affinity at Carbonic anhydrase 9 [7] corresponds to a Ki of 6.5 nM.
As for `CC(=O)OC[C@H]1O[C@@H](S(=O)(=O)Cc2nnn(-c3ccc(S(N)(=O)=O)cc3)c2I)[C@H](OC(C)=O)[C@@H](OC(C)=O)[C@@H]1O[C@H]1O[C@H](COC(C)=O)[C@@H](OC(C)=O)[C@H](OC(C)=O)[C@H]1OC(C)=O`, the affinity at Carbonic anhydrase 9 [7], expressed as Ki, was 99.6 nM.
Regarding `NS(=O)(=O)c1ccc(-n2nnc(CS(=O)(=O)[C@@H]3O[C@H](CO)[C@@H](O[C@H]4O[C@H](CO)[C@@H](O)[C@H](O)[C@H]4O)[C@H](O)[C@H]3O)c2I)cc1`, the Ki at Carbonic anhydrase 9 [7] came out at 68 nM.
The same measure, in the same setting: then `NS(=O)(=O)c1ccc(-n2nnc(CS[C@@H]3O[C@H](CO)[C@H](O)[C@H](O)[C@H]3O)c2I)cc1`, with 7.3 nM.
Turning to `CC(=O)OC[C@H]1O[C@@H](SCc2cn(-c3ccc(S(N)(=O)=O)cc3)nn2)[C@H](OC(C)=O)[C@@H](OC(C)=O)[C@@H]1OC(C)=O`, the Activity entry in data set [4], in data set [8] and in data set [9] was “Non-toxic” in each case.
On to `NS(=O)(=O)c1ccc(-n2cc(CS(=O)(=O)[C@@H]3O[C@H](CO)[C@@H](O)[C@H](O)[C@H]3O)nn2)cc1`, for which the Activity entry in data set [4], in data set [6], in [8] and in data set [9] was “Non-toxic” in each case.
Consider `CC(=O)OC[C@H]1O[C@@H](S(=O)(=O)Cc2cn(-c3ccc(S(N)(=O)=O)cc3)nn2)[C@H](OC(C)=O)[C@@H](OC(C)=O)[C@@H]1OC(C)=O`, for which the Activity entry in data set [4], in [6], in data set [8] and in data set [9] was “Non-toxic” each time.
In the case of `NS(=O)(=O)c1ccc(-n2nnc(CS(=O)(=O)[C@@H]3O[C@H](CO)[C@H](O)[C@H](O)[C@H]3O)c2I)cc1`, the Ki on Carbonic anhydrase 9 [7] was 89 nM.
The same measure, in the same setting: then `CC(=O)OC[C@H]1O[C@@H](S(=O)(=O)Cc2nnn(-c3ccc(S(N)(=O)=O)cc3)c2I)[C@H](OC(C)=O)[C@@H](OC(C)=O)[C@H]1OC(C)=O`, with 97 nM; and `CC(=O)OC[C@H]1O[C@@H](S(=O)(=O)Cc2cn(-c3ccc(S(N)(=O)=O)cc3)nn2)[C@H](OC(C)=O)[C@@H](OC(C)=O)[C@@H]1O[C@H]1O[C@H](COC(C)=O)[C@@H](OC(C)=O)[C@H](OC(C)=O)[C@H]1OC(C)=O`, with 61.9 nM.
On to `NS(=O)(=O)c1ccc(-n2nnc(CS(=O)(=O)[C@@H]3O[C@H](CO)[C@@H](O)[C@H](O)[C@H]3O)c2I)cc1`, for which the Activity result in data set [4] is on record as “Non-toxic”; in data set [6] it was “Toxic”; in data set [8], “Non-toxic”; in data set [9], “Non-toxic”. On Carbonic anhydrase 9 [7], the inhibition constant Ki is 61 nM.
Take `NS(=O)(=O)c1ccc(-n2cc(CS[C@@H]3O[C@H](CO)[C@@H](O)[C@H](O)[C@H]3O)nn2)cc1`: the Activity entry in data set [4], in data set [6], in [8] and in data set [9] was “Non-toxic” throughout.
On Carbonic anhydrase 9 [7], `CC(=O)OC[C@H]1O[C@@H](SCc2nnn(-c3ccc(S(N)(=O)=O)cc3)c2I)[C@H](OC(C)=O)[C@@H](OC(C)=O)[C@H]1OC(C)=O` registered a Ki of 95 nM.

Source of the values: ChEMBL document CHEMBL1833899, “Targeting hypoxic tumor cell viability with carbohydrate-based carbonic anhydrase IX and XII inhibitors” (J Med Chem, 2011).
